Experimental data reported in ChEMBL document CHEMBL1629690, “Development of hexadecyloxypropyl tenofovir (CMX157) for treatment of infection caused by wild-type and nucleoside/nucleotide-resistant HIV” (Antimicrob Agents Chemother, 2010).
pEC50: −log10 of the molar value.

Legend:
[1] = test system: Human immunodeficiency virus 1; assay: Antiviral activity against HIV1 isolate 166 harboring reverse transcriptase L74V mutant gene obtained as site-directed mutant of NL4-3 by phenosense assay relative to wild type; assay type: functional
Summary of the method: (§1)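 Recombinant-virus PhenoSense HIV assay run on a panel of 30 NRTI-resistant HIV-1 mutants and two wild-type viruses. Each virus is tested across increasing drug concentrations to give an inhibition curve and EC50. Fold change is the test recombinant EC50 divided by the EC50 of the drug-sensitive wild-type reference virus.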

[2] = test system: Human immunodeficiency virus 1; assay: Antiviral activity against HIV1 isolate 180 harboring reverse transcriptase K65R mutant gene obtained as site-directed mutant of NL4-3 by phenosense assay relative to wild type; assay type: functional; summary of the method: as §1
[3] = test system: Human immunodeficiency virus 1; assay: Antiviral activity against HIV1 isolate 070 harboring reverse transcriptase 65R/S68G mutant gene by phenosense assay relative to wild type; assay type: functional; summary of the method: as §1
[4] = test system: Human immunodeficiency virus 1; assay: Antiviral activity against HIV1 isolate 157 harboring reverse transcriptase L74V/M184V mutant gene by phenosense assay; assay type: functional, organism-based; details: Human immunodeficiency virus 1, isolate 157; summary of the method: as §1
[5] = test system: Human immunodeficiency virus 1; assay: Antiviral activity against HIV1 isolate 192 harboring reverse transcriptase M41L/T215Y mutant gene by phenosense assay relative to wild type; assay type: functional; summary of the method: as §1
[6] = test system: Human immunodeficiency virus 1; assay: Antiviral activity against HIV1 isolate 174 harboring reverse transcriptase M184V mutant gene obtained as site-directed mutant of NL4-3 by phenosense assay; assay type: functional, organism-based; details: Human immunodeficiency virus 1, isolate 174; summary of the method: as §1
[7] = test system: Human immunodeficiency virus 1; assay: Antiviral activity against HIV1 isolate 194 harboring reverse transcriptase M41L/T215Y/M184V mutant gene by phenosense assay; assay type: functional, organism-based; details: Human immunodeficiency virus 1, isolate 194; summary of the method: as §1
[8] = test system: Human immunodeficiency virus 1; assay: Antiviral activity against HIV1 isolate 058 harboring reverse transcriptase M41L/D67N/K70R/L210W/T215F/K219Q mutant gene by phenosense assay relative to wild type; assay type: functional; summary of the method: as §1
[9] = test system: Human immunodeficiency virus 1; assay: Antiviral activity against HIV1 isolate 061 harboring reverse transcriptase M41L/D67N/K70R/M184V/L210W/T215Y/K219E mutant gene by phenosense assay relative to wild type; assay type: functional; summary of the method: as §1
[10] = test system: Human immunodeficiency virus 1; assay: Antiviral activity against HIV1 isolate 070 harboring reverse transcriptase 65R/S68G mutant gene by phenosense assay; assay type: functional, organism-based; details: Human immunodeficiency virus 1, isolate 070; summary of the method: as §1
[11] = test system: Human immunodeficiency virus 1; assay: Antiviral activity against HIV1 isolate 071 harboring reverse transcriptase 65R/S68N/184V mutant gene by phenosense assay; assay type: functional, organism-based; details: Human immunodeficiency virus 1, isolate 071; summary of the method: as §1
[12] = test system: Human immunodeficiency virus 1; assay: Antiviral activity against HIV1 isolate 153 harboring reverse transcriptase L74V mutant gene by phenosense assay relative to wild type; assay type: functional; summary of the method: as §1
[13] = test system: Human immunodeficiency virus 1; assay: Antiviral activity against HIV1 isolate 211 harboring reverse transcriptase D67N/K70R/T215F/K219E/M184V mutant gene by phenosense assay relative to wild type; assay type: functional
Summary of the method: (§2)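 PhenoSense HIV recombinant virus assay: patient-derived HIV-1 with major NRTI resistance mutations tested against increasing drug concentrations to give inhibition curves. EC50 is the concentration giving 50% inhibition. Fold change is the test recombinant EC50 divided by the EC50 of a drug-sensitive wild-type reference virus. Panel of 30 NRTI-resistant isolates plus two wild-type viruses.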

[14] = test system: Human immunodeficiency virus 1; assay: Antiviral activity against HIV1 isolate 220 harboring reverse transcriptase K70E/M184V mutant gene by phenosense assay; assay type: functional, organism-based; details: Human immunodeficiency virus 1, isolate 220; summary of the method: as §2
[15] = test system: Human immunodeficiency virus 1; assay: Antiviral activity against HIV1 isolate 063 harboring reverse transcriptase M41L/D67N/K70R/M184V/L210W/T215Y/K219E mutant gene by phenosense assay; assay type: functional, organism-based; details: Human immunodeficiency virus 1, isolate 063; summary of the method: as §1
[16] = test system: Human immunodeficiency virus 1; assay: Antiviral activity against HIV1 isolate 160 harboring reverse transcriptase S68G/V75(I/T)/F77L/Y115F/F116Y /Q151M mutant gene by phenosense assay; assay type: functional, organism-based; details: Human immunodeficiency virus 1, isolate 160; summary of the method: as §1
[17] = test system: Human immunodeficiency virus 1; assay: Antiviral activity against HIV1 isolate 203 harboring reverse transcriptase M41L/L210W/T215Y/M184V mutant gene by phenosense assay; assay type: functional, organism-based; details: Human immunodeficiency virus 1, isolate 203; summary of the method: as §2
[18] = test system: Human immunodeficiency virus 1; assay: Antiviral activity against HIV1 isolate 058 harboring reverse transcriptase M41L/D67N/K70R/L210W/T215F/K219Q mutant gene by phenosense assay; assay type: functional, organism-based; details: Human immunodeficiency virus 1, isolate 058; summary of the method: as §1
[19] = test system: Human immunodeficiency virus 1; assay: Antiviral activity against HIV1 isolate 063 harboring reverse transcriptase M41L/D67N/K70R/M184V/L210W/T215Y/K219E mutant gene by phenosense assay relative to wild type; assay type: functional; summary of the method: as §1
[20] = test system: Human immunodeficiency virus 1; assay: Antiviral activity against HIV1 isolate 067 harboring reverse transcriptase A62V/D67G/T69SVG/V75I/T215I mutant gene by phenosense assay; assay type: functional, organism-based; details: Human immunodeficiency virus 1, isolate 067; summary of the method: as §1
[21] = test system: Human immunodeficiency virus 1; assay: Antiviral activity against HIV1 isolate 162 harboring reverse transcriptase A62V/V75I/F77L/Y115F/F116Y/Q151M/M184V mutant gene by phenosense assay relative to wild type; assay type: functional; summary of the method: as §1
[22] = test system: Human immunodeficiency virus 1; assay: Antiviral activity against HIV1 isolate 160 harboring reverse transcriptase S68G/V75(I/T)/F77L/Y115F/F116Y /Q151M mutant gene by phenosense assay relative to wild type; assay type: functional; summary of the method: as §1
[23] = test system: Human immunodeficiency virus 1; assay: Antiviral activity against HIV1 isolate 217 harboring reverse transcriptase D67N/K70E/M184V mutant gene by phenosense assay relative to wild type; assay type: functional; summary of the method: as §2
[24] = test system: Human immunodeficiency virus 1; assay: Antiviral activity against HIV1 isolate 206 harboring reverse transcriptase D67N/K70R mutant gene by phenosense assay; assay type: functional, organism-based; details: Human immunodeficiency virus 1, isolate 206; summary of the method: as §2
[25] = test system: Human immunodeficiency virus 1; assay: Antiviral activity against HIV1 isolate 071 harboring reverse transcriptase 65R/S68N/184V mutant gene by phenosense assay relative to wild type; assay type: functional; summary of the method: as §1
[26] = test system: Human immunodeficiency virus 1; assay: Antiviral activity against HIV1 isolate 217 harboring reverse transcriptase D67N/K70E/M184V mutant gene by phenosense assay; assay type: functional, organism-based; details: Human immunodeficiency virus 1, isolate 217; summary of the method: as §2

| SMILES | fold change (FC) [1] | fold change (FC) [2] | fold change (FC) [3] | pEC50 [4] | fold change (FC) [5] | pEC50 [6] | pEC50 [7] | fold change (FC) [8] | fold change (FC) [9] | pEC50 [10] | pEC50 [11] | fold change (FC) [12] | fold change (FC) [13] | pEC50 [14] | pEC50 [15] | pEC50 [16] | pEC50 [17] | pEC50 [18] | fold change (FC) [19] | pEC50 [20] | other results |
| --- | --- | --- | --- | --- | --- | --- | --- | --- | --- | --- | --- | --- | --- | --- | --- | --- | --- | --- | --- | --- | --- |
| Nc1ccn([C@@H]2CS[C@H](CO)O2)c(=O)n1 [LAMIVUDINE] | 1.6 | 12 | 19 | < 3.52 | 2 | < 3.52 | < 3.52 | 3.7 | >71 | 4.15 | < 3.52 | 1.9 | >80 | < 3.52 | < 3.52 | 4.05 | < 3.52 | 4.85 | >80 | 4.34 | fold change (FC) [21]: >80; fold change (FC) [22]: 24; fold change (FC) [23]: >80; pEC50 [24]: 5.09; fold change (FC) [25]: >80; pEC50 [26]: < 3.52 |
| Cc1cn([C@H]2C=C[C@@H](CO)O2)c(=O)[nH]c1=O [STAVUDINE] | 1.1 | 1.4 | 1.3 | 6.38 | 1.4 | 6.40 | 6.07 | 3.7 | 2.6 | 6.11 | 6.23 | 1 | 1.3 | 6.41 | 5.85 | 5.26 | 6.06 | 5.66 | 2.3 | 5.19 | fold change (FC) [21]: 7.1; fold change (FC) [22]: 9.3; fold change (FC) [23]: 0.7; pEC50 [24]: 6.11; fold change (FC) [25]: 0.99; pEC50 [26]: 6.38 |
